In brackets after ≈: the same amount, converted by molar mass.
Columns and labels:
Microsporum canis = experiment: In vitro evaluation of minimum inhibitory concentration against Microsporum canis 47; format: functional; conditions: Microsporum canis; read-out: MIC
Summary of the method: (§1)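 Stocks are 800 μg/mL in 50% ethanol. Each plate gets 10 μL of inoculum at 10^5 cfu/mL. Incubation at 25 °C, 48 h for yeasts and 120 h for dermatophytes and molds. Organisms are ATCC strains or clinical isolates.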

Pichia kudriavzevii [1] = experiment: In vitro evaluation of minimum inhibitory concentration against Candida krusei 70; format: functional; conditions: Pichia kudriavzevii; read-out: MIC; summary of the method: as §1
Aspergillus fumigatus = experiment: In vitro evaluation of minimum inhibitory concentration against Aspergillus fumigatus 33; format: functional; conditions: Aspergillus fumigatus; read-out: MIC; summary of the method: as §1
Aspergillus flavus = experiment: In vitro evaluation of minimum inhibitory concentration against Aspergillus flavus 19; format: functional; conditions: Aspergillus flavus; read-out: MIC; summary of the method: as §1
Candida albicans [2] = experiment: […] Evaluation of minimum inhibitory concentration against Candida albicans 406; format: functional; summary of the method: as §1
Kluyveromyces marxianus [3] = experiment: In vitro evaluation of minimum inhibitory concentration against Candida pseudotropicalis 13; format: functional; conditions: Kluyveromyces marxianus; read-out: MIC; summary of the method: as §1
Nakaseomyces glabratus [4] = experiment: In vitro evaluation of minimum inhibitory concentration against Torulopsis glabrata 78; format: functional; conditions: Nakaseomyces glabratus; read-out: MIC; summary of the method: as §1
[5] = system: Meyerozyma guilliermondii; experiment: In vitro evaluation of minimum inhibitory concentration against Candida guilliermondii 26; format: functional; conditions: Meyerozyma guilliermondii; read-out: MIC; summary of the method: as §1
Aspergillus niger = experiment: In vitro evaluation of minimum inhibitory concentration against Aspergillus niger 18; format: functional; conditions: Aspergillus niger; read-out: MIC; summary of the method: as §1
Rhodotorula mucilaginosa = experiment: In vitro evaluation of minimum inhibitory concentration against Rhodotorula rubra 16; format: functional; conditions: Rhodotorula mucilaginosa; read-out: MIC; summary of the method: as §1
Trichophyton rubrum = experiment: In vitro evaluation of minimum inhibitory concentration against Trichophyton rubrum 90; format: functional; conditions: Trichophyton rubrum; read-out: MIC; summary of the method: as §1
Candida parapsilosis [6] = experiment: In vitro evaluation of minimum inhibitory concentration against Candida parapsilosis 61; format: functional; conditions: Lodderomyces parapsilosis; read-out: MIC; summary of the method: as §1
Candida albicans [7] = experiment: In vitro evaluation of minimum inhibitory concentration against Candida albicans 76; format: functional; conditions: Candida albicans; read-out: MIC; summary of the method: as §1
Trichophyton benhamiae = experiment: In vitro evaluation of minimum inhibitory concentration against Trichophyton mentagrophytes 23; format: functional, Arthroderma benhamiae; conditions: Trichophyton benhamiae; read-out: MIC; summary of the method: as §1
Nannizzia gypsea = experiment: In vitro evaluation of minimum inhibitory concentration against Microsporum gypseum 22; format: functional; conditions: Nannizzia gypsea; read-out: MIC; summary of the method: as §1
Candida albicans [8] = experiment: […] Evaluation of minimum inhibitory concentration against Candida albicans 60; format: functional; summary of the method: as §1
Candida tropicalis [9] = experiment: In vitro evaluation of minimum inhibitory concentration against Candida tropicalis 2.11; format: functional; conditions: Candida tropicalis; read-out: MIC; summary of the method: as §1
Candida parapsilosis [10] = experiment: Evaluation of In vitro antifungal activity against Candida parapsilosis 2.07 by broth macro dilution method; format: functional; conditions: Lodderomyces parapsilosis
Summary of the method: (§2)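 Yeast MIC and MFC by broth macrodilution per NCCLS M27-P in RPMI-1640 buffered with 0.165 M MOPS. Fluconazole in sterile water, other drugs in DMSO. C. parapsilosis ATCC 22019 is the reference strain in each run. MIC is the lowest concentration with turbidity ≤ the 80% inhibition standard. For MFC, 0.04 mL from clear tubes is plated on Sabouraud agar; MFC is the lowest concentration giving ≤1 colony.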

Cryptococcus neoformans [11] = experiment: Evaluation of In vitro antifungal activity against Cryptococcus neoformans 87 by broth macro dilution method; format: functional; summary of the method: as §2
Candida tropicalis [12] = experiment: Evaluation of In vitro antifungal activity against Candida tropicalis 2.11 by broth macro dilution method; format: functional; summary of the method: as §2
Candida albicans [13] = experiment: Evaluation of In vitro antifungal activity against Candida albicans 2.01 by broth macro dilution method; format: functional; summary of the method: as §2
Kluyveromyces marxianus [14] = experiment: Evaluation of In vitro antifungal activity against Candida pseudotropicalis ATCC 28838 by broth macro dilution method; format: functional; summary of the method: as §2
Candida parapsilosis [15] = experiment: Evaluation of In vitro antifungal activity against Candida parapsilosis C74 by broth macro dilution method; format: functional; conditions: Lodderomyces parapsilosis; summary of the method: as §2
[16] = system: Meyerozyma guilliermondii; experiment: Evaluation of In vitro antifungal activity against Candida guilliermondii 26 by broth macro dilution method; format: functional; summary of the method: as §2
Candida albicans [17] = experiment: Evaluation of In vitro antifungal activity against Candida albicans ATCC 10231 by broth macro dilution method; format: functional; summary of the method: as §2
Candida parapsilosis [18] = experiment: Evaluation of In vitro antifungal activity against Candida parapsilosis C292 by broth macro dilution method; format: functional; conditions: Lodderomyces parapsilosis; summary of the method: as §2
Candida albicans [19] = experiment: Evaluation of In vitro antifungal activity against Candida albicans 406 by broth macro dilution method; format: functional; summary of the method: as §2
Candida parapsilosis [20] = experiment: Evaluation of In vitro antifungal activity against Candida parapsilosis ATCC 22019 by broth macro dilution method; format: functional; conditions: Lodderomyces parapsilosis; summary of the method: as §2
Candida albicans [21] = experiment: Evaluation of In vitro antifungal activity against Candida albicans C56 by broth macro dilution method; format: functional; summary of the method: as §2
Candida albicans [22] = experiment: Evaluation of In vitro antifungal activity against Candida albicans 31 by broth macro dilution method; format: functional; summary of the method: as §2
Nakaseomyces glabratus [23] = experiment: Evaluation of In vitro antifungal activity against Torulopsis glabrata 78 by broth macro dilution method; format: functional; summary of the method: as §2
Candida parapsilosis [24] = experiment: Evaluation of In vitro antifungal activity against Candida parapsilosis ATCC 141095 by broth macro dilution method; format: functional; conditions: Lodderomyces parapsilosis; summary of the method: as §2
Candida albicans [25] = experiment: Evaluation of In vitro antifungal activity against Candida albicans C52 by broth macro dilution method; format: functional; summary of the method: as §2
Candida albicans [26] = experiment: Evaluation of In vitro antifungal activity against Candida albicans 76 by broth macro dilution method; format: functional; summary of the method: as §2
Pichia kudriavzevii [27] = experiment: Evaluation of In vitro antifungal activity against Candida krusei C64 by broth macro dilution method; format: functional; summary of the method: as §2
Candida tropicalis [28] = experiment: Evaluation of In vitro antifungal activity against Candida tropicalis 50 by broth macro dilution method; format: functional; summary of the method: as §2
Kluyveromyces marxianus [29] = experiment: Evaluation of In vitro antifungal activity against yeasts by broth macro dilution method; format: functional; summary of the method: as §2
Candida albicans [30] = experiment: Evaluation of […] antifungal activity against Candida albicans 60 by broth macro dilution method; format: functional; summary of the method: as §2
Pichia kudriavzevii [31] = experiment: Evaluation of In vitro antifungal activity against Candida krusei 70 by broth macro dilution method; format: functional; summary of the method: as §2
Cryptococcus neoformans [32] = experiment: Evaluation of In vitro antifungal activity against Cryptococcus neoformans 74 by broth macro dilution method; format: functional; summary of the method: as §2
Candida albicans [33] = experiment: Evaluation of In vitro antifungal activity against Candida albicans 60 by broth macro dilution method

For `CCC(C)n1ncn(-c2ccc(N3CCN(c4ccc(OC[C@H]5CO[C@](Cn6cncn6)(c6ccc(Cl)cc6Cl)O5)cc4)CC3)cc2)c1=O` (stereo partly drawn) [ITRACONAZOLE], the MIC (Microsporum canis) was 80 µg/mL (≈ 113 µM), the MIC (Pichia kudriavzevii [1]) was 1.25 µg/mL (≈ 1.77 µM) and the MIC (Aspergillus fumigatus) was 0.15 µg/mL (≈ 0.213 µM). The MIC (Aspergillus flavus) was > 80 µg/mL, the MIC (Candida albicans [2]) was < 0.03 µg/mL and the MIC (Kluyveromyces marxianus [3]) was 80 µg/mL (≈ 113 µM). The MIC (Nakaseomyces glabratus [4]) was > 80 µg/mL, the MIC [5] was 0.15 µg/mL (≈ 0.213 µM) and the MIC (Aspergillus niger) was > 80 µg/mL. For the same compound, the MIC (Rhodotorula mucilaginosa) was > 80 µg/mL, the MIC (Trichophyton rubrum) was 0.63 µg/mL (≈ 0.893 µM) and the MIC (Candida parapsilosis [6]) was 0.07 µg/mL (≈ 0.0992 µM). For the same compound, the MIC (Candida albicans [7]) was 0.63 µg/mL (≈ 0.893 µM), the MIC (Trichophyton benhamiae) was > 80 µg/mL and the MIC (Nannizzia gypsea) was 80 µg/mL (≈ 113 µM). It also gave an MIC (Candida albicans [8]) of 0.07 µg/mL (≈ 0.0992 µM) and an MIC (Candida tropicalis [9]) of 20 µg/mL (≈ 28.3 µM).
`CC(=O)N1CCN(c2ccc(OC[C@H]3CO[C@](Cn4ccnc4)(c4ccc(Cl)cc4Cl)O3)cc2)CC1` [KETOCONAZOLE] was tested, and the MIC (Microsporum canis) was 2.5 µg/mL (≈ 4.7 µM), the MFC (Candida parapsilosis [10]) was > 16 µg/mL and the MIC (Candida parapsilosis [10]) was 0.063 µg/mL (≈ 0.119 µM). It also gave an MFC (Cryptococcus neoformans [11]) of 16 µg/mL (≈ 30.1 µM), an MIC (Cryptococcus neoformans [11]) of 2 µg/mL (≈ 3.76 µM) and an MFC (Candida tropicalis [12]) of 8 µg/mL (≈ 15.1 µM). The MIC (Candida tropicalis [12]) was 0.25 µg/mL (≈ 0.47 µM), the MFC (Candida albicans [13]) was > 16 µg/mL and the MIC (Candida albicans [13]) was 0.063 µg/mL (≈ 0.119 µM). For the same compound, the MFC (Kluyveromyces marxianus [14]) was > 16 µg/mL, the MIC (Pichia kudriavzevii [1]) was 1.25 µg/mL (≈ 2.35 µM) and the MIC (Aspergillus fumigatus) was 5 µg/mL (≈ 9.41 µM). For the same compound, the MFC (Candida parapsilosis [15]) was 0.25 µg/mL (≈ 0.47 µM), the MIC (Candida parapsilosis [15]) was 0.063 µg/mL (≈ 0.119 µM) and the MFC [16] was 4 µg/mL (≈ 7.53 µM). For the same compound, the MIC [16] was 0.125 µg/mL (≈ 0.235 µM), the MFC (Candida albicans [17]) was > 16 µg/mL and the MIC (Candida albicans [17]) was 0.063 µg/mL (≈ 0.119 µM). The MFC (Candida parapsilosis [18]) was 16 µg/mL (≈ 30.1 µM), the MIC (Candida parapsilosis [18]) was 0.125 µg/mL (≈ 0.235 µM) and the MFC (Candida albicans [19]) was > 16 µg/mL. The MIC (Candida albicans [19]) was 0.063 µg/mL (≈ 0.119 µM), the MFC (Candida parapsilosis [20]) was 4 µg/mL (≈ 7.53 µM) and the MIC (Candida parapsilosis [20]) was 0.063 µg/mL (≈ 0.119 µM). For the same compound, the MIC (Aspergillus flavus) was 2.5 µg/mL (≈ 4.7 µM), the MFC (Candida albicans [21]) was > 16 µg/mL and the MIC (Candida albicans [21]) was < 0.031 µg/mL. For the same compound, the MFC (Candida albicans [22]) was > 16 µg/mL, the MIC (Candida albicans [22]) was < 0.031 µg/mL and the MIC (Candida albicans [2]) was < 0.03 µg/mL. The MIC (Kluyveromyces marxianus [3]) was 10 µg/mL (≈ 18.8 µM), the MFC (Nakaseomyces glabratus [23]) was > 16 µg/mL and the MIC (Nakaseomyces glabratus [23]) was 8 µg/mL (≈ 15.1 µM). The MIC (Nakaseomyces glabratus [4]) was 1.25 µg/mL (≈ 2.35 µM), the MIC [5] was < 0.03 µg/mL and the MIC (Aspergillus niger) was 40 µg/mL (≈ 75.3 µM). For the same compound, the MFC (Candida parapsilosis [24]) was 16 µg/mL (≈ 30.1 µM), the MIC (Candida parapsilosis [24]) was 0.5 µg/mL (≈ 0.941 µM) and the MIC (Rhodotorula mucilaginosa) was 0.07 µg/mL (≈ 0.132 µM). The MFC (Candida albicans [25]) was > 16 µg/mL, the MIC (Candida albicans [25]) was < 0.031 µg/mL and the MFC (Candida albicans [26]) was > 16 µg/mL. For the same compound, the MIC (Candida albicans [26]) was < 0.031 µg/mL, the MFC (Pichia kudriavzevii [27]) was 8 µg/mL (≈ 15.1 µM) and the MIC (Pichia kudriavzevii [27]) was 2 µg/mL (≈ 3.76 µM). The MIC (Trichophyton rubrum) was 1.25 µg/mL (≈ 2.35 µM), the MIC (Candida parapsilosis [6]) was 0.07 µg/mL (≈ 0.132 µM) and the MIC (Candida albicans [7]) was 0.15 µg/mL (≈ 0.282 µM). The MFC (Candida tropicalis [28]) was > 16 µg/mL, the MIC (Candida tropicalis [28]) was 2 µg/mL (≈ 3.76 µM) and the MIC (Kluyveromyces marxianus [29]) was 0.063 µg/mL (≈ 0.119 µM). The MIC (Trichophyton benhamiae) was 5 µg/mL (≈ 9.41 µM), the MIC (Nannizzia gypsea) was 0.63 µg/mL (≈ 1.19 µM) and the MIC (Candida albicans [8]) was < 0.03 µg/mL. The MIC (Candida albicans [30]) was < 0.031 µg/mL, the MFC (Pichia kudriavzevii [31]) was 4 µg/mL (≈ 7.53 µM) and the MIC (Pichia kudriavzevii [31]) was 2 µg/mL (≈ 3.76 µM). The MFC (Cryptococcus neoformans [32]) was 1 µg/mL (≈ 1.88 µM), the MIC (Cryptococcus neoformans [32]) was < 0.031 µg/mL and the MIC (Candida tropicalis [9]) was 2.5 µg/mL (≈ 4.7 µM). For the same compound, the MFC (Candida albicans [33]) was > 16 µg/mL.
